The record followed here is ChEMBL document CHEMBL5030525, “Design, synthesis and antitumor activity evaluation of trifluoromethyl-substituted pyrimidine derivatives” (Bioorg Med Chem Lett, 2021).

Common to all, as to type: functional, cell-based
One assay deals with MGC-803. As to the kind of experiment: Antiproliferative activity against human MGC-803 cells assessed as inhibition of cell growth measured after 72 hrs by MTT assay. The following applies: MGC-803, 72 h. A digest of the protocol:
(§1)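 Cells in log phase were seeded at 3000–5000 per well and cultured 24 h at 37 °C, then exposed to a range of compound concentrations in fresh medium for 72 h. MTT was added and incubated 4 h at 37 °C, formazan was dissolved in DMSO, and absorbance was read at 490 nm. IC50 was taken from survival rate, as mean ± SD of three independent experiments. Stocks were 10 mM in DMSO.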

The next assay concerns PC-3. In words: Antiproliferative activity against human PC-3 cells assessed as inhibition of cell growth measured after 72 hrs by MTT assay. As to conditions: PC-3, 72 h. A digest of the protocol: as §1
The test system of the next assay is MCF7. As to the kind of experiment: Antiproliferative activity against human MCF7 cells assessed as inhibition of cell growth measured after 72 hrs by MTT assay. The following applies: MCF7, 72 h. Put shortly:
as §1

The next assay has as its system NCI-H1975. As to the kind of experiment: Antiproliferative activity against human NCI-H1975 cells assessed as inhibition of cell growth measured after 72 hrs by MTT assay. As to conditions: NCI-H1975, 72 h. A digest of the protocol: as §1

As to `C=CC(=O)Nc1cccc(Nc2cc(C(F)(F)F)nc(SCC3CCOCC3)n2)c1`, the IC50 in the assay with MGC-803 worked out at 28.3 µM; with PC-3, 8.96 µM; in the assay with MCF7, 17.7 µM; with NCI-H1975, 16.3 µM.
With `FC(F)(F)c1ccc(CSc2nc(N3CCSCC3)cc(C(F)(F)F)n2)cc1`, the IC50 in the assay on MGC-803 was 44 µM; with PC-3, 46.8 µM; in the assay on MCF7, over 50 µM; in the assay on NCI-H1975 it was over 50 µM.
`Fc1ccc(Nc2cc(C(F)(F)F)nc(SCc3ccc(C(F)(F)F)cc3)n2)cc1Cl`: the IC50 in the assay on MGC-803 is 41.4 µM; in the assay with PC-3, 35 µM; with MCF7 it was over 50 µM; in the assay with NCI-H1975, 22.1 µM.
For `C=CC(=O)Nc1cccc(Nc2cc(C(F)(F)F)nc(SCc3ccccc3Br)n2)c1`, the concentration for half-maximal inhibition (IC50) with MGC-803 is 30.9 µM; with PC-3 it was 8.17 µM; in the assay on MCF7, 20.2 µM; in the assay on NCI-H1975 it was 9.62 µM.
`FC(F)(F)c1ccc(CSc2nc(N3CCN(c4ccccc4)CC3)cc(C(F)(F)F)n2)cc1`: the IC50 in the assay on MGC-803 is 35.2 µM; in the assay on PC-3, 42.7 µM; with MCF7 it was over 50 µM; in the assay with NCI-H1975, over 50 µM.
Take `FC(F)(F)c1ccc(CSc2nc(Sc3ncccn3)cc(C(F)(F)F)n2)cc1`: the IC50 was 28.6 µM in the assay with MGC-803, over 50 µM in the assay with PC-3, over 50 µM with MCF7 and 14 µM in the assay with NCI-H1975.
Take `FC(F)(F)c1ccc(CSc2nc(N3CCNCC3)cc(C(F)(F)F)n2)cc1`: the IC50 in the assay on MGC-803 is 5.87 µM; in the assay on PC-3, 15.9 µM; in the assay with MCF7 it was 10.7 µM; with NCI-H1975, 6.21 µM.
In the case of `C=CC(=O)Nc1cccc(Nc2cc(C(F)(F)F)nc(SCc3cccc(Br)c3)n2)c1`, the IC50 came to 22.8 µM in the assay on MGC-803, 7.44 µM in the assay on PC-3, 14.3 µM in the assay on MCF7 and 7.44 µM in the assay with NCI-H1975.
For the molecule `FC(F)(F)c1ccc(CSc2nc(Sc3nnnn3-c3ccccc3)cc(C(F)(F)F)n2)cc1`, the IC50 in the assay with MGC-803 was 12.4 µM; in the assay with PC-3, 45.3 µM; in the assay on MCF7 it was 39.5 µM; in the assay with NCI-H1975 it was 24.3 µM.
As for `C=CC(=O)Nc1cccc(Nc2cc(C(F)(F)F)nc(SCc3cccc(Cl)c3)n2)c1`, the IC50 in the assay with MGC-803 came to 35.2 µM; in the assay with PC-3, 10.5 µM; with MCF7, 10.1 µM; in the assay with NCI-H1975, 14.8 µM.
Turning to `CCN1CCN(c2cc(C(F)(F)F)nc(SCc3ccc(C(F)(F)F)cc3)n2)CC1`, the IC50 in the assay with MGC-803 amounted to 25.6 µM; in the assay with PC-3 it was 27.2 µM; with MCF7, 22 µM; in the assay on NCI-H1975, 15 µM.
Turning to `C=CC(=O)Nc1cccc(Nc2cc(C(F)(F)F)nc(SCc3ccc(F)cc3)n2)c1`, the IC50 with MGC-803 was found to be 9.25 µM; in the assay on PC-3, 9.22 µM; in the assay with MCF7, 14.9 µM; with NCI-H1975, 10.1 µM.
For the molecule `C=CC(=O)Nc1cccc(Nc2cc(C(F)(F)F)nc(SCc3ccccc3)n2)c1`, the half-maximal inhibitory concentration (IC50) turned out to be 22.3 µM in the assay with MGC-803, 14.2 µM in the assay with PC-3, 19.1 µM in the assay on MCF7 and 21.9 µM in the assay on NCI-H1975.
Consider `CN1CCN(c2cc(C(F)(F)F)nc(SCc3ccc(C(F)(F)F)cc3)n2)CC1`, for which the IC50 in the assay with MGC-803 was determined as 15.8 µM; in the assay with PC-3, 34.7 µM; in the assay on MCF7 it was 30.2 µM; with NCI-H1975, 23.9 µM.
`COc1ccc(Nc2cc(C(F)(F)F)nc(SCc3ccc(C(F)(F)F)cc3)n2)cn1`: the IC50 came out at 12.2 µM in the assay with MGC-803, 23.8 µM in the assay on PC-3, 36.9 µM in the assay with MCF7 and 6.32 µM in the assay on NCI-H1975.
With `C=CC(=O)Nc1cccc(Nc2cc(C(F)(F)F)nc(SCc3cccc(C)c3)n2)c1`, the IC50 was found to be 12.6 µM with MGC-803, 9.05 µM in the assay on PC-3, 26.7 µM in the assay with MCF7 and 13.2 µM in the assay with NCI-H1975.
Turning to `Cc1csc(Sc2cc(C(F)(F)F)nc(SCc3ccc(C(F)(F)F)cc3)n2)n1`, the IC50 in the assay with MGC-803 was determined as 21.3 µM; with PC-3, 12 µM; with MCF7 it was 14.5 µM; in the assay with NCI-H1975, 5.84 µM.
For the molecule `FC(F)(F)c1ccc(CSc2nc(Sc3ccccn3)cc(C(F)(F)F)n2)cc1`, the IC50 is over 50 µM with MGC-803, 25.2 µM in the assay on PC-3, 43.2 µM in the assay with MCF7 and 23.9 µM in the assay with NCI-H1975.
For `C=CC(=O)Nc1cccc(Nc2cc(C(F)(F)F)nc(SCc3cnc(Cl)s3)n2)c1`, the IC50 with MGC-803 was found to be 38.3 µM; in the assay with PC-3 it was 11.5 µM; in the assay on MCF7, 10.7 µM; with NCI-H1975, 10.9 µM.
For `C=CC(=O)Nc1cccc(Nc2cc(C(F)(F)F)nc(SCC3CCCCC3)n2)c1` the same measures were 34.1 µM, 12.5 µM, 11.2 µM and 18 µM.
`FC(F)(F)c1ccc(CSc2nc(Nc3ccc(Cl)cc3Cl)cc(C(F)(F)F)n2)cc1`: the 50% inhibitory concentration (IC50) is 35.5 µM in the assay on MGC-803, 29.6 µM in the assay on PC-3, over 50 µM in the assay with MCF7 and 33.5 µM in the assay on NCI-H1975.
Consider `C=CC(=O)Nc1cccc(Nc2cc(C(F)(F)F)nc(SCC3CC3)n2)c1`, for which the IC50 in the assay with MGC-803 amounted to 38.7 µM; in the assay with PC-3 it was 12.6 µM; in the assay on MCF7 it was 14.2 µM; in the assay on NCI-H1975, 19.2 µM.
Regarding `C=CC(=O)Nc1cccc(Nc2cc(C(F)(F)F)nc(SCc3ccc(Cl)cc3)n2)c1`, the IC50 in the assay on MGC-803 was 29.3 µM; in the assay with PC-3, 9.99 µM; in the assay with MCF7, 15.8 µM; in the assay with NCI-H1975, 11.7 µM.
Regarding `FC(F)(F)c1ccc(CSc2nc(N3CCOCC3)cc(C(F)(F)F)n2)cc1`, the IC50 in the assay with MGC-803 is over 50 µM; in the assay with PC-3, 40.8 µM; with MCF7, over 50 µM; in the assay on NCI-H1975, over 50 µM.
Consider `COc1cc(Nc2cc(C(F)(F)F)nc(SCc3ccc(C(F)(F)F)cc3)n2)cc(OC)c1OC`, for which the IC50 worked out at 15.5 µM with MGC-803, 19.5 µM with PC-3, 10.9 µM in the assay with MCF7 and 9.92 µM in the assay on NCI-H1975.
In the case of `C=CC(=O)Nc1cccc(Nc2cc(C(F)(F)F)nc(SCc3ccccc3C)n2)c1`, the IC50 is 18.2 µM in the assay on MGC-803, 15.1 µM in the assay with PC-3, 33.6 µM in the assay with MCF7 and 14.6 µM in the assay with NCI-H1975.
Take `FC(F)(F)c1ccc(CSc2nc(SC3=NCCS3)cc(C(F)(F)F)n2)cc1`: the half-inhibitory concentration (IC50) with MGC-803 was determined as 24.5 µM; in the assay with PC-3, 40.6 µM; in the assay with MCF7, 44.9 µM; in the assay with NCI-H1975, 24.2 µM.
Turning to `C=CC(=O)Nc1cccc(Nc2cc(C(F)(F)F)nc(SCC3CCCO3)n2)c1` (stereo not drawn), the IC50 with MGC-803 is 37.2 µM; with PC-3 it was 12.9 µM; in the assay with MCF7, 18.3 µM; with NCI-H1975, 17.6 µM.
For the molecule `FC(F)(F)c1ccc(CSc2nc(Nc3nnn[nH]3)cc(C(F)(F)F)n2)cc1`, the IC50 in the assay on MGC-803, in the assay with PC-3, in the assay on MCF7 and in the assay with NCI-H1975 was over 50 µM throughout.
Regarding `C=CC(=O)Nc1cccc(Nc2cc(C(F)(F)F)nc(SCc3cccc(F)c3)n2)c1`, the IC50 in the assay with MGC-803 amounted to 7.14 µM; in the assay on PC-3, 8.57 µM; in the assay on MCF7 it was 23 µM; with NCI-H1975 it was 13.7 µM.
As for `COc1ccc(Nc2cc(C(F)(F)F)nc(SCc3ccc(C(F)(F)F)cc3)n2)cc1`, the IC50 is 8.7 µM in the assay on MGC-803, 35.3 µM with PC-3, 22.2 µM in the assay with MCF7 and 13.8 µM with NCI-H1975.
The corresponding values for `C=CC(=O)Nc1cccc(Nc2cc(C(F)(F)F)nc(SCc3ccc(C)cc3)n2)c1` are 18.5 µM, 17.8 µM, 25.7 µM and 15 µM.
Take `Cc1ccc(Nc2cc(C(F)(F)F)nc(SCc3ccc(C(F)(F)F)cc3)n2)cc1`: the IC50 in the assay with MGC-803 is 32.3 µM; in the assay on PC-3, 16.5 µM; with MCF7 it was over 50 µM; in the assay on NCI-H1975 it was 20.6 µM.
Turning to `CC(C)(C)OC(=O)N1CCN(c2cc(C(F)(F)F)nc(SCc3ccc(C(F)(F)F)cc3)n2)CC1`, the IC50 with MGC-803 was 22.2 µM; with PC-3, 40.6 µM; in the assay with MCF7 it was over 50 µM; in the assay on NCI-H1975 it was over 50 µM.
On to `C=CC(=O)Nc1cccc(Nc2cc(C(F)(F)F)nc(SCc3c(Cl)cccc3Cl)n2)c1`, for which the IC50 in the assay on MGC-803 was determined as 34.7 µM; in the assay with PC-3, 14.6 µM; in the assay with MCF7, 9.66 µM; in the assay with NCI-H1975, 9.03 µM.
Take `FC(F)(F)c1ccc(CSc2nc(N3CCN(c4ncccn4)CC3)cc(C(F)(F)F)n2)cc1`: the IC50 with MGC-803 was 35.2 µM; in the assay on PC-3 it was over 50 µM; in the assay on MCF7, over 50 µM; with NCI-H1975, 18.3 µM.
With `C=CC(=O)Nc1cccc(Nc2cc(C(F)(F)F)nc(SCc3ccccc3C(F)(F)F)n2)c1`, the concentration for half-maximal inhibition (IC50) in the assay with MGC-803 was 26.6 µM; with PC-3, 7.96 µM; in the assay with MCF7, 17.2 µM; with NCI-H1975, 6.55 µM.
Consider `C=CC(=O)Nc1cccc(Nc2cc(C(F)(F)F)nc(SCc3ccccc3Cl)n2)c1`, for which the IC50 with MGC-803 is 28.4 µM; with PC-3, 13.6 µM; in the assay with MCF7, 11.8 µM; with NCI-H1975 it was 13.1 µM.
`C=CC(=O)Nc1cccc(Nc2cc(C(F)(F)F)nc(SCc3ccc(OC)cc3)n2)c1`: the IC50 with MGC-803 worked out at 15.1 µM; in the assay on PC-3, 15.8 µM; in the assay with MCF7, 7.59 µM; in the assay on NCI-H1975, 10.2 µM.
Take `C=CC(=O)Nc1cccc(Nc2cc(C(F)(F)F)nc(SCc3ccc(Cl)cc3Cl)n2)c1`: the IC50 is 18.6 µM in the assay with MGC-803, 6.66 µM with PC-3, 6.25 µM in the assay with MCF7 and 15.3 µM in the assay with NCI-H1975.
As to `C=CC(=O)Nc1cccc(Nc2cc(C(F)(F)F)nc(SCc3ccc(Br)cc3)n2)c1`, the IC50 in the assay with MGC-803 amounted to 29.4 µM; in the assay with PC-3, 6.32 µM; in the assay with MCF7, 11.7 µM; in the assay with NCI-H1975 it was 6.44 µM.
The corresponding values for `C=CC(=O)Nc1cccc(Nc2cc(C(F)(F)F)nc(SCc3cccc(C(F)(F)F)c3)n2)c1` are 18.7 µM, 5.92 µM, 12.4 µM and 5.07 µM.
